In ChEMBL document CHEMBL2163304, “Strynuxlines A and B, alkaloids with an unprecedented carbon skeleton from Strychnos nux-vomica” (J Nat Prod, 2012):

How the values were obtained:
Type in all cases: functional, cell-based
SW480 = assay: Cytotoxicity against human SW480 cells after 48 hrs by MTT assay; details: SW480, 48 h
How it was run: (§1)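 Human tumour cells were seeded in 96-well plates at an initial density of 1 × 10^5 cells/mL. Adherent lines were allowed to attach for 12 h before dosing, and HL-60 suspension cells were seeded just before dosing. Cells were exposed to […], 0.32, 1.6, 8 and 40 μM for 48 h, in triplicate, with cisplatin and paclitaxel as positive controls. Viability was read by MTT and growth curves were plotted.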

MCF7 = assay: Cytotoxicity against human MCF7 cells after 48 hrs by MTT assay; details: MCF7, 48 h; how it was run: as §1
A549 = assay: Cytotoxicity against human A549 cells after 48 hrs by MTT assay; details: A549, 48 h; how it was run: as §1
SMMC-7721 = assay: Cytotoxicity against human SMMC7721 cells after 48 hrs by MTT assay; details: SMMC-7721, 48 h; how it was run: as §1
HL-60 = assay: Cytotoxicity against human HL60 cells after 48 hrs by MTT assay; details: HL-60, 48 h; how it was run: as §1

| Compound | IC50 (SW480) [µM] | IC50 (MCF7) [µM] | IC50 (A549) [µM] | IC50 (SMMC-7721) [µM] | IC50 (HL-60) [µM] |
| --- | --- | --- | --- | --- | --- |
| O=C1C[C@@H]2OCC=C3C[N+]4([O-])CC[C@]56c7ccccc7N1[C@H]5[C@H]2[C@H]3C[C@@H]64 (stereo not given in full) | > 40 | > 40 | > 40 | > 40 | > 40 |
| COc1ccc2c(c1)[C@@]13CCN4CC5=CCO[C@H]6CC(=O)N2[C@H]1[C@H]6[C@H]5C[C@H]43 | > 40 | > 40 | > 40 | > 40 | > 40 |
| COC1=C2CN(C)CC[C@]34C(=O)C[C@@H]2[C@H]2[C@H](CC(=O)N(c5ccccc53)[C@@H]24)OC1 | > 40 | > 40 | > 40 | > 40 | > 40 |
| COc1ccc2c(c1)N1C(=O)C[C@@H]3OCC=C4CN5CC[C@]26[C@@H]5C[C@@H]4[C@@H]3[C@H]16 | > 40 | > 40 | > 40 | > 40 | > 40 |
| COc1cc2c(cc1OC)[C@@]13CC[N+]4([O-])CC5=CCO[C@H]6CC(=O)N2[C@H]1[C@H]6[C@H]5C[C@@H]34 (stereo not given in full) | > 40 | > 40 | > 40 | > 40 | > 40 |
| C/C=C1/CN2CC[C@@]34c5ccccc5N5/C=C6/[C@H]7C[C@@H]8N(CC[C@@]89c8ccccc8N(/C=C(/[C@H]1C[C@H]23)[C@H]54)[C@@H]69)C/C7=C/C [BISNORDIHYDROTOXIFERINE] | > 40 | > 40 | > 40 | > 40 | > 40 |
| COc1cc2c(cc1OC)[C@@]13CCN4CC5=CCO[C@H]6CC(=O)N2[C@H]1[C@H]6[C@H]5C[C@H]43 [BRUCINE] | > 40 | > 40 | > 40 | > 40 | > 40 |
| CN1CC[C@]23C(=O)C[C@H]4C(=CCO[C@H]5CC(=O)N(c6ccccc62)[C@H]3[C@H]54)C1 [ICAJINE] | > 40 | > 40 | > 40 | > 40 | > 40 |
| COc1cc2c(cc1OC)[C@]13CCN4C/C(=C/CO)[C@H](C[C@H]41)C1=CCC(=O)N2[C@@H]13 [ISOBRUCINE] | > 40 | > 40 | > 40 | > 40 | > 40 |
| O=C1CC=C2[C@H]3C[C@@H]4N(CC[C@@]45c4ccccc4N1[C@@H]25)C/C3=C/CO [ISOSTRYCHNINE] | > 40 | > 40 | > 40 | > 40 | > 40 |
| COc1cc2c(cc1OC)[C@@]13CCN(C)CC4=CCO[C@H]5CC(=O)N2[C@H]1[C@H]5[C@H]4CC3=O [NOVACINE] | > 40 | > 40 | > 40 | > 40 | > 40 |
| COc1cc2c(cc1OC)[C@@]13CCN4CC5=CCO[C@H]6CC(=O)N2[C@H]1[C@H]6[C@H]5C[C@]43O [PSEUDOBRUCINE] | > 40 | > 40 | > 40 | > 40 | > 40 |
| O=C1C[C@@H]2OCC=C3CN4CC[C@]56c7ccccc7N1[C@H]5[C@H]2[C@H]3C[C@]46O [PSEUDOSTRYCHNINE] | > 40 | > 40 | > 40 | > 40 | > 40 |
| C[N+]12CC[C@@]34c5ccccc5N5C(=O)C[C@@H]6OCC=C(C1)[C@H](C[C@@H]32)[C@@H]6[C@H]54 (stereo not given in full) [STRYCHNINE METHIODIDE] | > 40 | > 40 | > 40 | > 40 | > 40 |
| O=C1C[C@@H]2OCC=C3CN4CC[C@]56c7ccccc7N1[C@H]5[C@H]2[C@H]3C[C@H]46 [STRYCHNINE] | > 40 | > 40 | > 40 | > 40 | > 40 |
| COc1cc2c3c4n(c2cc1OC)C(=O)C[C@@H]1OCC=C2CN(CC3)C(=O)C[C@@H]2[C@H]41 [STRYNUXLINE A] | 13.3 | 12.2 | 17.1 | 9.4 | 7.15 |
| O=C1C[C@H]2C3=CCO[C@H]4CC(=O)n5c(c(c6ccccc65)CCN1C3)[C@H]42 [STRYNUXLINE B] | 19 | 11.2 | 18.1 | 15.7 | 16.5 |
| CN1CC[C@]23C(=O)C[C@H]4C(=CCO[C@H]5CC(=O)N(c6c(O)cccc62)[C@H]3[C@H]54)C1 [VOMICINE] | > 40 | > 40 | > 40 | > 40 | > 40 |
